In publication PMC7089779 (ChemMedChem, 2018):
Where two headings read alike, the source gives them in different places.

How the values were obtained:
[1] = test system: L. infantum axenic amastigotes; experiment: Antileishmanial activity on L. infantum axenic amastigotes; type: cell-based; settings: Leishmania infantum, 48 h, read-out: IC50 L. infantum axenic amastigotes
How it was run: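 They were moved to RPMI at pH 5.4 for 24 h at 24°C, then 24 h at 37°C, to give axenic amastigotes. Compounds in DMSO (final <0.5% v/v) were tested in duplicate for 48 h at 37°C. Read-out was Steady Glow luminescence. IC50 came from non-linear regression, mean of three independent experiments.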

[2] = Cytotoxic evaluation on HepG2 cell line; type: cell-based; settings: human, HepG2 cells (hepatocarcinoma cell line)
How it was run: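 HepG2 cells were seeded at 1 × 10^5 cells/mL in Alpha MEM with 10% FBS, 2 mM L-glutamine and antibiotics, and pre-incubated for 24 h at 37°C, 5% CO2. Compounds were added at various concentrations for 72 h, and wells were checked for precipitate. MTT (0.5 mg/mL) was added for 2 h, formazan was dissolved in DMSO, and A570 was read. Doxorubicin was the positive control. CC50 came from non-linear regression, mean of three independent experiments.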

[3] = test system: T. brucei brucei trypomastigotes; experiment: Antitrypanosomal activity on T. brucei brucei trypomastigotes; type: cell-based, Trypanosoma brucei brucei; settings: for Antitrypanosomal selectivity Index: CC50 HepG2 / IC50 T. brucei brucei; for times more potent than the meta-substituted analogue: T. brucei brucei IC50, para versus meta (15 vs 16, 21 vs 22)
[4] = Cyclic voltammetry, reduction potentials; type: physicochemical; settings: DMSO/TBAPF6, SCE/GC, 1 electron reversible reduction, V versus NHE
[5] = test system: T. brucei brucei trypomastigotes wild type strain; experiment: Bioactivation study, wild type strain; type: cell-based; settings: Trypanosoma brucei, 72 h, read-out: IC50 T. brucei brucei trypomastigotes wild type strain
[6] = test system: T. brucei brucei trypomastigotes NTR over-expressing strain; experiment: Bioactivation study, strain overexpressing the nitroreductase; type: cell-based, Trypanosoma brucei; settings: for IC50: Trypanosoma brucei, 72 h, read-out: IC50 T. brucei brucei trypomastigotes NTR over-expressing strain; for Fold change: wild type IC50 / NTR over-expressing IC50
How it was run: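 Bloodstream T. brucei S427 'single marker' was grown at 37°C in HMI9-T with 2.5 µg/mL G418. The NTR1-overexpressing line also received 2.5 µg/mL phleomycin, with NTR induced by 1 µg/mL tetracycline 48 h before assay. Triplicate cultures were seeded at 1 × 10^5 cells/mL with inhibitor and counted after 72 h. EC50 came from a two-parameter fit (slope factor m) to background-corrected density as % of uninhibited control. Fold change is wild-type IC50 / overexpressor IC50.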

[7] = Chemical stability of the product; type: physicochemical; settings: in words; cyclises to 25 on recrystallisation from acetonitrile
[8] = Aqueous solubility as observed in the biological assays; type: physicochemical; settings: in words
[9] = test system: L. infantum axenic amastigotes; settings: read-out: IC50 L. infantum axenic amastigotes; cited from earlier work
[10] = test system: T. brucei brucei trypomastigotes; settings: cited from earlier work
HepG2 cell line = settings: read-out: CC50 HepG2; cited from earlier work
[11] = test system: T. brucei brucei trypomastigotes wild type strain; settings: read-out: IC50 T. brucei brucei trypomastigotes wild type strain; cited from earlier work
[12] = test system: T. brucei brucei trypomastigotes NTR over-expressing strain; settings: wild type IC50 / NTR over-expressing IC50; cited from earlier work
[13] = cited from earlier work

IC50 [1] [µM] | Compound | CC50 at 72 h [2] [µM] | Antitrypanosomal selectivity Index [3] | also measured
0.06 ± 0.001 | C[C@@H]1[C@H](O)[C@@H](C)/C=C/C=C/C=C/C=C/C=C/C=C/C=C/[C@H](O[C@@H]2O[C@H](C)[C@@H](O)[C@H](N)[C@@H]2O)C[C@@H]2O[C@](O)(C[C@@H](O)C[C@@H](O)[C@H](O)CC[C@@H](O)C[C@@H](O)CC(=O)O[C@H]1C)C[C@H](O)[C@H]2C(=O)O [Amphotericin B, reference compound] | 7 ± 0.25 |  | 
> 12 | O=c1[nH]c2c([N+](=O)[O-])cccc2cc1-c1ccccc1 [Compound 1, 8-nitro-3-phenylquinolin-2(1H)-one] | > 12 | >2 | E° (reduction potential) [4]: -0.59 V
> 6 | COc1ccc(-c2cc3cccc([N+](=O)[O-])c3[nH]c2=O)cc1 [Compound 2, 3-(4-methoxyphenyl)-8-nitroquinolin-2(1H)-one] | > 6 |  | 
> 3 | O=c1[nH]c2c([N+](=O)[O-])cccc2cc1-c1ccc(O)cc1 [Compound 3, 3-(4-hydroxyphenyl)-8-nitroquinolin-2(1H)-one] | > 3 |  | 
> 3 | Nc1ccc(-c2cc3cccc([N+](=O)[O-])c3[nH]c2=O)cc1 [Compound 4, 3-(4-aminophenyl)-8-nitroquinolin-2(1H)-one] | > 3 |  | 
> 3 | O=c1[nH]c2c([N+](=O)[O-])cccc2cc1-c1ccc(Cl)cc1 [Compound 5, 3-(4-chlorophenyl)-8-nitroquinolin-2(1H)-one] | > 3 |  | 
> 6 | O=c1[nH]c2c([N+](=O)[O-])cccc2cc1-c1ccc(F)cc1 [Compound 6, 3-(4-fluorophenyl)-8-nitroquinolin-2(1H)-one] | > 6 |  | 
> 6 | O=c1[nH]c2c([N+](=O)[O-])cccc2cc1-c1ccc(C(F)(F)F)cc1 [Compound 7, 8-nitro-3-(4-trifluoromethylphenyl)quinolin-2(1H)-one] | > 6 |  | E° (reduction potential) [4]: -0.53 V
> 6 | O=c1[nH]c2c([N+](=O)[O-])cccc2cc1-c1ccsc1 [Compound 8, 8-nitro-3-(thiophen-3-yl)quinolin-2(1H)-one] | > 6 |  | 
> 3 | O=c1[nH]c2c([N+](=O)[O-])cccc2cc1-c1ccco1 [Compound 9, 3-(2-furanyl)-8-nitroquinolin-2(1H)-one] | > 3 |  | 
> 50 | O=c1[nH]c2c([N+](=O)[O-])cccc2cc1-c1cccnc1 [Compound 10, 8-nitro-3-(pyridine-3-yl)quinolin-2(1H)-one] | > 25 | >9 | 
> 25 | O=c1[nH]c2c([N+](=O)[O-])cccc2cc1-c1ccc(CO)cc1 [Compound 12, 3-(4-hydroxymethylphenyl)-8-nitroquinolin-2(1H)-one] | > 25 | >13 | 
29.3 ± 4.2 | O=c1[nH]c2c([N+](=O)[O-])cccc2cc1-c1cccc(CO)c1 [Compound 13, 3-(3-hydroxymethylphenyl)-8-nitroquinolin-2(1H)-one] | > 25 | >17 | 
22 ± 2 | O=c1[nH]c2c([N+](=O)[O-])cccc2cc1-c1ccccc1CO [Compound 14, 3-(2-hydroxymethylphenyl)-8-nitroquinolin-2(1H)-one] | > 100 | >14 | 
35 ± 1.7 | O=Cc1ccc(-c2cc3cccc([N+](=O)[O-])c3[nH]c2=O)cc1 [Compound 15, 3-(4-formylphenyl)-8-nitroquinolin-2(1H)-one] | 30 ± 3.7 | 60 | times more potent than the meta-substituted analogue [3]: 11
10.2 ± 0.6 | O=Cc1cccc(-c2cc3cccc([N+](=O)[O-])c3[nH]c2=O)c1 [Compound 16, 3-(3-formylphenyl)-8-nitroquinolin-2(1H)-one] | > 100 | >18 | 
9.8 ± 1.2 | O=Cc1ccccc1-c1cc2cccc([N+](=O)[O-])c2[nH]c1=O [Compound 17, 3-(2-formylphenyl)-8-nitroquinolin-2(1H)-one] | > 50 | >7 | 
> 12.5 | COC(=O)c1ccc(-c2cc3cccc([N+](=O)[O-])c3[nH]c2=O)cc1 [Compound 18, 3-(4-methoxycarbonylphenyl)-8-nitroquinolin-2(1H)-one] | > 12.5 |  | 
> 100 | O=C(O)c1cccc(-c2cc3cccc([N+](=O)[O-])c3[nH]c2=O)c1 [Compound 22, 3-(3-carboxyphenyl)-8-nitroquinolin-2(1H)-one] | > 100 | >13 | 
> 100 | O=C(O)c1ccccc1-c1cc2cccc([N+](=O)[O-])c2[nH]c1=O [Compound 23, 3-(2-carboxyphenyl)-8-nitroquinolin-2(1H)-one] | > 100 |  | 
 | O=c1[nH]c2c([N+](=O)[O-])cccc2cc1C#Cc1ccccc1 [Compound 24, 8-nitro-3-phenylethynylquinolin-2(1H)-one] |  |  | stability [7]: too unstable
 | O=[N+]([O-])c1cccc2cc3cc(-c4ccccc4)oc3nc12 [Compound 25, 8-nitro-2-phenyl-furo[2,3-b]quinoline] |  |  | aqueous solubility [8]: very poor aqueous solubility
12.8 | COc1nc2c([N+](=O)[O-])cccc2cc1-c1ccc(C(=O)O)cc1 [Compound 26, 3-(4-carboxyphenyl)-2-methoxy-8-nitroquinoline] |  |  | 
 | COc1cccc2c1C(=O)c1c(O)c3c(c(O)c1C2=O)C[C@@](O)(C(=O)CO)C[C@@H]3O[C@H]1C[C@H](N)[C@H](O)[C@H](C)O1 [Doxorubicin, reference compound] | 0.2 ± 0.02 |  | 
 | NCCCC(N)(C(=O)O)C(F)F (centres unmarked) [Eflornithine, reference compound] | > 100 | >6 | 
3.3 ± 0.7 | CSc1ccc(OCc2ncc([N+](=O)[O-])n2C)cc1 [Fexinidazole, reference compound] | > 100 | >250 | 
 | O=c1[nH]c2c([N+](=O)[O-])cccc2cc1Br [Initial Hit, 3-bromo-8-nitroquinolin-2(1H)-one] |  |  | IC50 [9]: 7.1 ± 1.5 µM; Antitrypanosomal selectivity Index ([10]; CC50 HepG2 / IC50 T. brucei brucei): 48; IC50 ([10]; read-out: IC50 T. brucei brucei trypomastigotes): 1.9 ± 0.44 µM; CC50 (HepG2 cell line): 92 ± 13 µM; IC50 [11]: 17.7 ± 1 µM; Fold change [12]: 4.5; genotoxicity in the comet assay [13]: not genotoxic
0.8 ± 0.2 | CCCCCCCCCCCCCCCCOP(=O)([O-])OCC[N+](C)(C)C [Miltefosine, reference compound] | 84.5 ± 8.8 |  | 
 | CC1CS(=O)(=O)CCN1/N=C/c1ccc([N+](=O)[O-])o1 (centres unmarked) [Nifurtimox, reference compound] |  |  | IC50 [5]: 1.9 ± 0.05 µM; IC50 [6]: 0.6 ± 0.05 µM; Fold change [6]: 3.1
 | Cc1ccc(C(=O)Nc2ccc(S(=O)(=O)O)c3cc(S(=O)(=O)O)cc(S(=O)(=O)O)c23)cc1NC(=O)c1cccc(NC(=O)Nc2cccc(C(=O)Nc3cc(C(=O)Nc4ccc(S(=O)(=O)O)c5cc(S(=O)(=O)O)cc(S(=O)(=O)O)c45)ccc3C)c2)c1 [Suramin, reference compound] | > 100 | >3333 | 

Compound | IC50 [1] [µM] | CC50 at 72 h [2] [µM] | Antitrypanosomal selectivity Index [3] | also measured
O=C(O)c1ccc(-c2cc3cccc([N+](=O)[O-])c3[nH]c2=O)cc1 [Compound 21, 3-(4-carboxyphenyl)-8-nitroquinolin-2(1H)-one] | > 100 | 120 ± 7 | 80 | times more potent than the meta-substituted analogue [3]: 5; IC50 [5]: 5.4 ± 0.12 µM; IC50 [6]: 4.2 ± 0.2 µM; Fold change [6]: 1.3; E° (reduction potential) [4]: -0.56 V
